{
  "source": "ChEMBL document CHEMBL1153380",
  "about": "“Discovery of potent and orally active 3-alkoxy-5-phenoxy-N-thiazolyl benzamides as novel allosteric glucokinase activators” (Bioorg Med Chem, 2009)",
  "key": {"[1]": {"target": "T1, Hexokinase-4 (Homo sapiens, UniProt P35557)", "T1 sequence (P35557 whole entry)": "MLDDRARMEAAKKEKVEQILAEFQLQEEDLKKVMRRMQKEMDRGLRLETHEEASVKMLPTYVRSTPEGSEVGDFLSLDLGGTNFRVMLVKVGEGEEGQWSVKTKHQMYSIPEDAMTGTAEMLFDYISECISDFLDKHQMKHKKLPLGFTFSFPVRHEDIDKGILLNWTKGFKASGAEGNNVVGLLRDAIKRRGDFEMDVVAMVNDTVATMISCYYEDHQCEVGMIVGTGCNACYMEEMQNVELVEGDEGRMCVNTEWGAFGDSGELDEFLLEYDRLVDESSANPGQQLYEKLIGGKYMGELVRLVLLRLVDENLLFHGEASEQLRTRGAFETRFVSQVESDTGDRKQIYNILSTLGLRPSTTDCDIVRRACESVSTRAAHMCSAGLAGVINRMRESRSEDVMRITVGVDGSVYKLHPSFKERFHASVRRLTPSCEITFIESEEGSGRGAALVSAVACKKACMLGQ", "assay": "Activation of flag-tagged human recombinant liver glucokinase expressed in Escherichia coli by glucose-6-phosphate dehydrogenase coupled continuous spectrophotometric assay in presence of 2.5 mM glucose"}, "[2]": {"target": "T1, Hexokinase-4", "assay": "Activation of flag-tagged human recombinant liver glucokinase expressed in Escherichia coli by glucose-6-phosphate dehydrogenase coupled continuous spectrophotometric assay in presence of 10 mM glucose"}, "[3]": {"assay": "Total clearance in Sprague-Dawley rat at 1 mg/kg, iv", "type": "ADME, organism-based", "design": "dose 1 mg/kg, route intravenous", "details": "in vivo"}, "[4]": {"assay": "AUC (0 to infinity) in Sprague-Dawley rat at 3 mg/kg, po", "type": "ADME, organism-based", "design": "time infinity, dose 3 mg/kg, route oral", "details": "plasma"}, "[5]": {"assay": "Half life in Sprague-Dawley rat at 1 mg/kg, iv", "type": "ADME, organism-based", "design": "dose 1 mg/kg, route intravenous", "details": "in vivo"}, "[6]": {"assay": "AUC (0 to infinity) in Sprague-Dawley rat at 1 mg/kg, iv", "type": "ADME, organism-based", "design": "time infinity, dose 1 mg/kg, route intravenous", "details": "plasma"}, "[7]": {"assay": "Volume of distribution at steady state in Sprague-Dawley rat at 1 mg/kg, iv", "type": "ADME, organism-based", "design": "dose 1 mg/kg, route intravenous", "details": "in vivo, read-out: Vdss"}, "[8]": {"assay": "Oral bioavailability in Sprague-Dawley rat at 3 mg/kg", "type": "ADME, organism-based", "details": "in vivo"}, "[9]": {"tested_on": "Rattus norvegicus", "assay": "Glucose lowering effect in overnight-fasted po dosed Wistar rat assessed as decrease in glucose AUC level administered 30 mins before oral glucose challenge by OGTT", "type": "functional, organism-based", "outline": "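Rats dosed orally in 0.5% methylcellulose vehicle, then given an oral glucose challenge (2 g/kg) 30 min later. Plasma glucose measured just before and after the challenge. Glucose AUC used as read-out.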"}, "[10]": {"assay": "Cmax in Sprague-Dawley rat at 3 mg/kg, po", "type": "ADME, organism-based", "design": "dose 3 mg/kg, route oral", "details": "in vivo"}, "[11]": {"tested_on": "Mus musculus", "assay": "Glucose lowering effect in normal-fed ICR mouse assessed as decrease in plasma glucose AUC level at 30 mg/kg, po", "type": "functional, organism-based", "design": "dose 30 mg/kg", "outline": "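Mice given a single oral dose in 0.5% methylcellulose vehicle. Blood glucose measured just before dosing and at 0.5, 1, 1.5, 2, 3 and 4 h after dosing.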"}, "[12]": {"assay": "Tmax in Sprague-Dawley rat at 3 mg/kg, po", "type": "ADME, organism-based", "design": "dose 3 mg/kg, route oral", "details": "in vivo"}},
  "note": "Calls of active or inactive are those of the source. The rule behind the calls is not given here.",
  "data": [
    {"smiles": "Cc1csc(NC(=O)c2cc(Oc3cccc(S(C)(=O)=O)c3)cc(OC(C)C)c2)n1", "values": [
      {"measurement": "EC50", "setting": "[1]", "value": 1100, "unit": "nM"},
      {"measurement": "EC50", "setting": "[2]", "value": 90, "unit": "nM"}
    ]},
    {"smiles": "COc1cc(Oc2ccccc2S(C)(=O)=O)cc(C(=O)Nc2nc(C)cs2)c1", "values": [
      {"measurement": "EC50", "setting": "[1]", "value": 11000, "unit": "nM"},
      {"measurement": "EC50", "setting": "[2]", "value": 1900, "unit": "nM"}
    ]},
    {"smiles": "Cc1csc(NC(=O)c2cc(Oc3ccccc3S(C)(=O)=O)ccc2Oc2ccccc2)n1", "values": [
      {"measurement": "EC50", "setting": "[1]", "value": "> 30000", "unit": "nM"},
      {"measurement": "EC50", "setting": "[2]", "value": "> 30000", "unit": "nM"}
    ]},
    {"smiles": "Cc1csc(NC(=O)c2cc(Oc3ccccc3)cc(Oc3cccc(S(C)(=O)=O)c3)c2)n1", "values": [
      {"measurement": "EC50", "setting": "[1]", "value": 1100, "unit": "nM"},
      {"measurement": "EC50", "setting": "[2]", "value": 940, "unit": "nM"}
    ]},
    {"smiles": "COc1ccccc1Oc1cccc(C(=O)Nc2nc(C)cs2)c1", "values": [
      {"measurement": "EC50", "setting": "[1]", "value": 2200, "unit": "nM"},
      {"measurement": "EC50", "setting": "[2]", "value": 490, "unit": "nM"}
    ]},
    {"smiles": "Cc1csc(NC(=O)c2cccc(Oc3cccc(S(C)(=O)=O)c3)c2)n1", "values": [
      {"measurement": "EC50", "setting": "[1]", "value": 18000, "unit": "nM"},
      {"measurement": "EC50", "setting": "[2]", "value": 1100, "unit": "nM"}
    ]},
    {"smiles": "Cc1csc(NC(=O)c2cccc(Oc3ccccc3S(C)(=O)=O)c2)n1", "values": [
      {"measurement": "EC50", "setting": "[1]", "value": 5500, "unit": "nM"},
      {"measurement": "EC50", "setting": "[2]", "value": 1100, "unit": "nM"}
    ]},
    {"smiles": "CCOc1ccccc1Oc1cccc(C(=O)Nc2nc(C)cs2)c1", "values": [
      {"measurement": "EC50", "setting": "[1]", "value": 5400, "unit": "nM"},
      {"measurement": "EC50", "setting": "[2]", "value": 1900, "unit": "nM"}
    ]},
    {"smiles": "Cc1csc(NC(=O)c2cccc(Oc3ccccc3)c2)n1", "values": [
      {"measurement": "EC50", "setting": "[1]", "value": 19000, "unit": "nM"},
      {"measurement": "EC50", "setting": "[2]", "value": 800, "unit": "nM"}
    ]},
    {"smiles": "Cc1csc(NC(=O)c2cc(Oc3ccccc3)cc(Oc3ccc(S(C)(=O)=O)cc3)c2)n1", "values": [
      {"measurement": "EC50", "setting": "[1]", "value": 420, "unit": "nM"},
      {"measurement": "EC50", "setting": "[2]", "value": 350, "unit": "nM"}
    ]},
    {"smiles": "Cc1csc(NC(=O)c2cccc(Oc3ccc(S(C)(=O)=O)cc3)c2)n1", "values": [
      {"measurement": "EC50", "setting": "[1]", "value": 29000, "unit": "nM"},
      {"measurement": "EC50", "setting": "[2]", "value": 3400, "unit": "nM"}
    ]},
    {"smiles": "Cc1csc(NC(=O)c2cccc(Oc3ccccc3C)c2)n1", "values": [
      {"measurement": "EC50", "setting": "[1]", "value": 3200, "unit": "nM"},
      {"measurement": "EC50", "setting": "[2]", "value": 820, "unit": "nM"}
    ]},
    {"smiles": "Cc1csc(NC(=O)c2cc(Oc3ccccc3)cc(Oc3ccccc3S(C)(=O)=O)c2)n1", "values": [
      {"measurement": "EC50", "setting": "[1]", "value": 1100, "unit": "nM"},
      {"measurement": "EC50", "setting": "[2]", "value": 610, "unit": "nM"}
    ]},
    {"smiles": "Cc1csc(NC(=O)c2cccc(Oc3cccc(F)c3)c2)n1", "values": [
      {"measurement": "EC50", "setting": "[1]", "value": 6300, "unit": "nM"},
      {"measurement": "EC50", "setting": "[2]", "value": 2200, "unit": "nM"}
    ]},
    {"smiles": "CCOc1cc(Oc2ccccc2S(C)(=O)=O)cc(C(=O)Nc2nc(C)cs2)c1", "values": [
      {"measurement": "EC50", "setting": "[1]", "value": 2400, "unit": "nM"},
      {"measurement": "EC50", "setting": "[2]", "value": 2100, "unit": "nM"}
    ]},
    {"smiles": "Cc1csc(NC(=O)c2cccc(Oc3ccccc3F)c2)n1", "values": [
      {"measurement": "EC50", "setting": "[1]", "value": 2400, "unit": "nM"},
      {"measurement": "EC50", "setting": "[2]", "value": 450, "unit": "nM"}
    ]},
    {"smiles": "Cc1csc(NC(=O)c2cccc(Oc3ccc(F)cc3)c2)n1", "values": [
      {"measurement": "EC50", "setting": "[1]", "value": 21000, "unit": "nM"},
      {"measurement": "EC50", "setting": "[2]", "value": 4200, "unit": "nM"}
    ]},
    {"smiles": "Cc1csc(NC(=O)c2cc(Oc3ccc(S(C)(=O)=O)cc3)cc(OC(C)C)c2)n1", "values": [
      {"measurement": "clearance", "setting": "[3]", "value": 4.1, "unit": "mL/min/kg"},
      {"measurement": "AUC(0-inf)", "setting": "[4]", "value": 12, "unit": "µM·h"},
      {"measurement": "half-life", "setting": "[5]", "value": 1.1, "unit": "h"},
      {"measurement": "AUC(0-inf)", "setting": "[6]", "value": 9.7, "unit": "µM·h"},
      {"measurement": "Vd", "setting": "[7]", "value": 0.4, "unit": "L/kg"},
      {"measurement": "bioavailability", "setting": "[8]", "value": 40, "unit": "%"},
      {"measurement": "Activity", "setting": "[9]", "value": "Dose-dependent effect"},
      {"measurement": "EC50", "setting": "[1]", "value": 330, "unit": "nM"},
      {"measurement": "Cmax", "setting": "[10]", "value": 2900, "unit": "nM"},
      {"measurement": "Activity", "setting": "[11]", "value": "Active"},
      {"measurement": "Tmax", "setting": "[12]", "value": 1, "unit": "h"},
      {"measurement": "EC50", "setting": "[2]", "value": 130, "unit": "nM"}
    ]},
    {"smiles": "Cc1csc(NC(=O)c2cc(Oc3ccccc3S(C)(=O)=O)ccc2OC(C)C)n1", "values": [
      {"measurement": "EC50", "setting": "[1]", "value": "> 30000", "unit": "nM"},
      {"measurement": "EC50", "setting": "[2]", "value": "> 30000", "unit": "nM"}
    ]},
    {"smiles": "Cc1csc(NC(=O)c2cc(Oc3ccccc3S(C)(=O)=O)cc(OC(C)C)c2)n1", "values": [
      {"measurement": "EC50", "setting": "[1]", "value": 2100, "unit": "nM"},
      {"measurement": "EC50", "setting": "[2]", "value": 440, "unit": "nM"}
    ]},
    {"smiles": "Cc1cccc(Oc2cccc(C(=O)Nc3nc(C)cs3)c2)c1", "values": [
      {"measurement": "EC50", "setting": "[1]", "value": 8200, "unit": "nM"},
      {"measurement": "EC50", "setting": "[2]", "value": 2300, "unit": "nM"}
    ]},
    {"smiles": "Cc1ccc(Oc2cccc(C(=O)Nc3nc(C)cs3)c2)cc1", "values": [
      {"measurement": "EC50", "setting": "[1]", "value": 5900, "unit": "nM"},
      {"measurement": "EC50", "setting": "[2]", "value": 6400, "unit": "nM"}
    ]}
  ]
}
